One may read the IC50 as the concentration that inhibits the measured activity by half. The low end stands for higher potency, the high end for lower potency.

Calls of active or inactive are those of the source. The calls are words filed in the database; no cut-off is given here.

The source of these data is ChEMBL document CHEMBL4334435, “A focused structure-activity relationship study of psoralen-based immunoproteasome inhibitors” (Medchemcomm, 2019).

For series [1], the target named is T1, Proteasome Macropain subunit MB1 (Homo sapiens, UniProt P28074).
T1 sequence (P28074 whole entry): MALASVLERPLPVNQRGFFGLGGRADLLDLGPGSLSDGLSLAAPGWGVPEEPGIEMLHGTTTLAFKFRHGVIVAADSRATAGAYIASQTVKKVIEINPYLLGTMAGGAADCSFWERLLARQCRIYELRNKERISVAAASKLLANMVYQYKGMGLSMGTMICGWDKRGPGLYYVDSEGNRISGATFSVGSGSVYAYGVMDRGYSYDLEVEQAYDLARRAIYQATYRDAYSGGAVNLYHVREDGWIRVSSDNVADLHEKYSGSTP
Kind of series: Inhibition of human constitutive proteasome beta 5 subunit at 10 uM using Suc-LLVY-AMC as substrate preincubated for 30 mins followed by substrate addition measured for 120 mins by fluorescence based assay. The following applies: 2 h. The gist of the method: (§1)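 Purified human immunoproteasome or constitutive proteasome subunit activities measured with fluorogenic substrates in presence of 10 μM compound; reported as residual activity.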

The target of series [2] is T2, Proteasome subunit beta type-9 (Homo sapiens) (UniProt P28065).
T2 sequence (whole entry): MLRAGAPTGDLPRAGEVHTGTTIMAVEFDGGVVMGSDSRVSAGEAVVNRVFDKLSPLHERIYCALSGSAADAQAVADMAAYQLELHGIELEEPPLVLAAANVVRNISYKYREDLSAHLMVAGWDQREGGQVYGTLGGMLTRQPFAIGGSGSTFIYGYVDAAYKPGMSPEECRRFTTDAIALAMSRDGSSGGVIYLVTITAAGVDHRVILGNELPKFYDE
Kind of series: Inhibition of human immunoproteasome beta 1i subunit at 10 uM using Ac-PAL-AMC as substrate preincubated for 30 mins followed by substrate addition measured for 120 mins by fluorescence based assay. The gist of the method:
as §1

In series [3] the target is T3, Proteasome subunit beta type-10 (Homo sapiens) (UniProt P40306).
T3 sequence (whole entry): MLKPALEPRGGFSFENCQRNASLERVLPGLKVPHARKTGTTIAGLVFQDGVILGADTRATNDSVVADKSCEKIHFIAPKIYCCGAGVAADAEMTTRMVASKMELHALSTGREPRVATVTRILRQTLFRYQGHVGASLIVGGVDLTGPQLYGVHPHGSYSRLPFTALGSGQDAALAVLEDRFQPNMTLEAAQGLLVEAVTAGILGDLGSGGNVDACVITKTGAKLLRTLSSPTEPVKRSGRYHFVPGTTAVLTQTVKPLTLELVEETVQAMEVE
The series can be described thus: Inhibition of human immunoproteasome beta 2i subunit at 10 uM using Boc-LRR-AMC as substrate preincubated for 30 mins followed by substrate addition measured for 120 mins by fluorescence based assay. Put shortly: as §1

Series [4] has as its target T4, Proteasome subunit beta type-10 (Homo sapiens, UniProt P40306).
T4 sequence (P40306 whole entry): T3 sequence (whole entry)
Kind of series: Inhibition of human immunoproteasome beta 2i subunit using Boc-LRR-AMC as substrate preincubated for 30 mins followed by substrate addition measured for 120 mins by fluorescence based assay.

Series [5] has as its target T1, Proteasome Macropain subunit MB1. The series can be described thus: Inhibition of human constitutive proteasome beta 5 subunit using Suc-LLVY-AMC as substrate preincubated for 30 mins followed by substrate addition measured for 120 mins by fluorescence based assay.
Series [6] addresses T5, Proteasome subunit beta type-8 (Homo sapiens, UniProt P28062).
T5 sequence (P28062 whole entry): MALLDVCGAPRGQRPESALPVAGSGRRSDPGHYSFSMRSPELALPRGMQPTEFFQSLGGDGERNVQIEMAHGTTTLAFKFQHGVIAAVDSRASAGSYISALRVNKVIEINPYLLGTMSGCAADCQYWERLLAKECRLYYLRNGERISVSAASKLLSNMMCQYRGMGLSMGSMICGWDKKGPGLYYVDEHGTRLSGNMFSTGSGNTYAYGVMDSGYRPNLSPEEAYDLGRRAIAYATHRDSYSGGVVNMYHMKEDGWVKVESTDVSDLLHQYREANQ
Kind of series: Inhibition of human immunoproteasome beta 5i subunit using Suc-LLVY-AMC as substrate preincubated for 30 mins followed by substrate addition and measured for 120 mins by fluorescence based assay.

The target in series [7] is T6, Proteasome subunit beta type-9 (Homo sapiens, UniProt P28065).
T6 sequence (P28065 whole entry): T2 sequence (whole entry)
Kind of series: Inhibition of human immunoproteasome beta 1i subunit using Ac-PAL-AMC as substrate preincubated for 30 mins followed by substrate addition measured for 120 mins by fluorescence based assay.

In series [8] the target is T7, Proteasome subunit beta type-8 (Homo sapiens) (UniProt P28062).
T7 sequence (whole entry): T5 sequence (P28062 whole entry)
Kind of series: Inhibition of human immunoproteasome beta 5i subunit using Suc-LLVY-AMC as substrate assessed as residual activity at 10 uM preincubated for 30 mins followed by substrate addition measured for 120 mins by fluorescence based assay relative to control. The gist of the method: as §1

As for `Cc1c(-c2nsc(=O)o2)c(=O)oc2cc3occ(C4CCCC4)c3cc12`, the “inhibition (INH)” value in series [1] is “Not Active”. For the same molecule, the inhibition entry in series [2] and in series [3] was “inactive” throughout. The IC50 result is “Nd(Insoluble)” in series [4], “Nd(Insoluble)” in series [5], 0.264 µM in series [6] and “Nd(Insoluble)” in series [7].
Consider `Cc1c(CC(=O)N(C)CC#N)c(=O)oc2cc3occ(C4CCCCC4)c3cc12`, for which, in series [8], the Activity came to 101%.
Turning to `Cc1c(-c2nsc(=O)o2)c(=O)oc2cc3occ(-c4ccc(F)cc4)c3cc12`, in series [1], the “inhibition (INH)” value is recorded as “Not Active”. Moreover, the inhibition result in series [2] and in series [3] was “inactive” each time. Also, the IC50 entry is “Nd(Insoluble)” in series [4], “Nd(Insoluble)” in series [5], 0.2 µM in series [6] and “Nd(Insoluble)” in series [7].
Regarding `Cc1c(CCC(=O)N(C)CC#N)c(=O)oc2cc3occ(C4CCCCC4)c3cc12`, in series [8], the Activity is 111%.
In series [6], `Cc1c(CCC(=O)ON2C(=O)CCC2=O)c(=O)oc2cc3occ(C4CCCCC4)c3cc12` showed a half-maximal inhibitory concentration (IC50) of 1.83 µM.
For the molecule `Cc1cccc(-c2coc3cc4oc(=O)c(-c5nsc(=O)o5)c(C)c4cc23)c1`, in series [1], the “inhibition (INH)” value is on record as “Not Active”. The inhibition entry in series [2] and in series [3] was “inactive” each time. In addition, the IC50 result in series [4] was “Nd(Insoluble)”; in series [5], “Nd(Insoluble)”; in series [6], 0.365 µM; in series [7], “Nd(Insoluble)”.
As for `Cc1c(CCC(=O)NCC#N)c(=O)oc2cc3occ(C4CCCCC4)c3cc12`, the Activity in series [8] stood at 102%.
On to `COc1ccccc1-c1coc2cc3oc(=O)c(-c4nsc(=O)o4)c(C)c3cc12`, for which the “inhibition (INH)” value in series [1] is reported as “Not Active”. In addition, the inhibition entry in series [2] and in series [3] was “inactive” in each case. The 50% inhibitory concentration (IC50) entry was “Nd(Insoluble)” in series [4], “Nd(Insoluble)” in series [5], 0.227 µM in series [6] and “Nd(Insoluble)” in series [7].
Consider `Cc1c(CC(=O)NCC#N)c(=O)oc2cc3occ(C4CCCCC4)c3cc12`, for which the Activity in series [8] turned out to be 99%.
For the molecule `Cc1c(-c2nsc(=O)o2)c(=O)oc2cc3occ(-c4ccc(Br)cc4)c3cc12`, the “inhibition (INH)” value in series [1] is recorded as “Not Active”. Besides, the inhibition result in series [2] and in series [3] was “inactive” each time. Further, the IC50 result in series [4] was “Nd(Insoluble)”; in series [5], “Nd(Insoluble)”; in series [6], 0.351 µM; in series [7], “Nd(Insoluble)”.
With `Cc1c(-c2nsc(=O)o2)c(=O)oc2cc3occ(C4CCC4)c3cc12`, the “inhibition (INH)” value in series [1] is listed as “Not Active”. Moreover, the inhibition entry in series [2] and in series [3] was “inactive” in each case. In addition, the IC50 result in series [4] was “Nd(Insoluble)”; in series [5] it was “Nd(Insoluble)”; in series [6] it was 0.433 µM; in series [7], “Nd(Insoluble)”.
For the molecule `COc1cccc(-c2coc3cc4oc(=O)c(-c5nsc(=O)o5)c(C)c4cc23)c1`, in series [1], the “inhibition (INH)” value was “Not Active”. The inhibition result in series [2] and in series [3] was “inactive” in each case. Further, the IC50 entry in series [4] is “Nd(Insoluble)”; in series [5], “Nd(Insoluble)”; in series [6], 0.226 µM; in series [7], “Nd(Insoluble)”.
On to `Cc1c(CC(=O)ON2C(=O)CCC2=O)c(=O)oc2cc3occ(C4CCCCC4)c3cc12`, for which the Activity in series [8] came out at 62%.
